Bioassay records as filed in PubChem.
Shown are actives, neighbours in structure and some others; about 3.3% of the full set was active somewhere.
ATG4B inh: ATG4B protease inhibitors, primary screen, biochemical, fluorescence, uHTS; ATG4B cleavage of LC3-PLA2, NBD-HPC fluorescence, 1 h; 340,000 compounds, 0.51% hits; inhibition, % at 8.33 µM; Cysteine protease ATG4B (Homo sapiens), Q9Y4P1; in the data active = inhibition above about 40%
Arr AP2 block: inhibitors of beta-arrestin/AP2 binding, primary screen, biochemical, GPCR trafficking, flow cytometry; FITC-arrestin peptide / GST-AP2 beads; AP2 beta2 appendage carries R879A mutation; 340,000 compounds, 0.31% hits; beta-arrestin 1 C-terminal peptide binding to AP2 beta2-adaptin appendage (human); AID 504490, 2011; inhibition, % at 10 µM;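 active = inhibition above a set limit, near 3 SD of compounds lacking own fluorescence, cut at about 54% in these data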;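 note: plate controls were DMSO wells for no effect and 5 µM unlabelled arrestin peptide for full effect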
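Material – AP2 appendage R879A on GSH beads · Buffer or medium – PBS with 0.05% Tween 20 and 0.1% BSA · Probe or stimulus – fluorescein-tagged arrestin peptide at 50 nM final · Incubation – compound with beads 12 min RT, then probe 1 h RT · Detection – high-throughput flow cytometry of beads, ex 488, em 535 nm · Evaluation – percent response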
Exocytosis inh: LAMP-1 surface exposure blockers, TALL-104 cells – cell-based, flow cytometry, MLPCN library, primary screen | TALL-104 LAMP-1 surface exposure; cells stimulated with thapsigargin and PMA | inhibition, % at 10 µM | 360,000 compounds, 0.66% hits | AID 651702, 2012;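 active = inhibition above about 55%, limit read from the data; inconclusive = no clear call, values can overlap the other calls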
NRP1-CendR mod: modulators of CendR peptide binding to NRP-1, primary screen, biochemical, fluorescence polarization, uHTS; FAM-RPARPAR peptide binding to NRP-1; 360,000 compounds, 0.85% hits; inhibition, % at 25 µM;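 active = inhibition or corrected inhibition above about 18%, plus a signal ratio from 0.5 to 1.5, limit read from the data, passing the limit was not always enough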
Target sequence (O14786 whole entry, looked up): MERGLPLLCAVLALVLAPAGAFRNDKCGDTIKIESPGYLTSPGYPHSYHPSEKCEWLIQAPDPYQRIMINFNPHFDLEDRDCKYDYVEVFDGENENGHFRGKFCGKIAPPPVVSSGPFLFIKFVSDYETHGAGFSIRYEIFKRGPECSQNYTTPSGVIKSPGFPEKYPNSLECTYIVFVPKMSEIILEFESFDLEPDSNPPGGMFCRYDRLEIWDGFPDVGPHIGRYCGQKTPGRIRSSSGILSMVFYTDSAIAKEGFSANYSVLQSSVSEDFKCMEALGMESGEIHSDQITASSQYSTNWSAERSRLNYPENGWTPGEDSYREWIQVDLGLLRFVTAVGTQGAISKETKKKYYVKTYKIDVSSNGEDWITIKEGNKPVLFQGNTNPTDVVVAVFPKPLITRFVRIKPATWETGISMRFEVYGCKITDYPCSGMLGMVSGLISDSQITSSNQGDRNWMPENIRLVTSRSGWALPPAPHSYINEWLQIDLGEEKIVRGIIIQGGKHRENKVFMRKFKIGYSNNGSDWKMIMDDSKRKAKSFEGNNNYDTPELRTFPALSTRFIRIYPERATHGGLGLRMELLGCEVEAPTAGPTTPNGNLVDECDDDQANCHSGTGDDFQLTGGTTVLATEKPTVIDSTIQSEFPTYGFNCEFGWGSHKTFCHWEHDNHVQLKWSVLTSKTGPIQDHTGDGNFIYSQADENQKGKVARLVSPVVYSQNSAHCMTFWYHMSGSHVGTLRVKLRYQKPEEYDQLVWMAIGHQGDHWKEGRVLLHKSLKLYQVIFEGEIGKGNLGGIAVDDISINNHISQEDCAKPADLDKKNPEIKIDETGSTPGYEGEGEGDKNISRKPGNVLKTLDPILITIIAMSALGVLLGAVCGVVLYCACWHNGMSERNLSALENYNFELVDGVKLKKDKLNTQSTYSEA
Myeloid diff MLP: induction of myeloid progenitor differentiation, primary screen, cell-based, flow cytometry, MLPCN library | ER-HoxA9 myeloid progenitors, lysozyme-GFP differentiation | calls only at 10 µM | 360,000 compounds, 1% hits | AID 624256, 2012;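 active = normalized GFP-positive differentiation at or above the plate's own cutoff, the solvent-only control mean plus 3 SD; inconclusive = no clear call, values can overlap the other calls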;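 note: cells exposed to compound for four days before flow analysis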
ABCB6 inh MLPCN: ABCB6 transporter inhibitors, primary screen, K562-ABCB6 cells, flow cytometry, MLPCN library; ATP-binding cassette sub-family B member 6 (Homo sapiens), Q9NP58; K562-ABCB6 porphyrin accumulation, 1 h; hits give low values; fluorescence ratio to DMSO, % at 10 µM; 360,000 compounds, 0.19% hits; AID 602162, 2011;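 active = fluorescence ratio to DMSO below 75%, the collection mean minus 3 SD; inconclusive = too few cells collected in the well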;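 note: signal is porphyrin accumulated inside mitochondria; 100% equals median channel fluorescence of DMSO control wells; lower ratio means ABCB6 inhibition with less porphyrin fluorescence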
Active calls of the source: *; i = inactive; u = inconclusive; x = no result given; + = active, no number; ! = not active in a repeat.

SMILES	ATG4B inh	Arr AP2 block	Exocytosis inh	NRP1-CendR mod	Myeloid diff MLP	ABCB6 inh MLPCN
COc1ccccc1Cn1c(=S)[nH]c2cc(C(=O)N3CCC(C(N)=O)CC3)ccc2c1=O	-2	-40	-2	-8	+	96
CC(=O)Nc1ccc(S(=O)(=O)N(C)c2ccc(OCCOc3ccccc3F)cc2)cc1	13	-18	8	-3	i	102
COc1cc(C2C(C#N)=C(N)N(c3ccc(F)cc3)C3=C2S(=O)(=O)CC3)ccc1O (stereo unspecified)	-13	5	-3	-95	+	143
O=C(Cn1cnc2c(NC(=O)OCc3ccccc3)ncnc21)NCCN1CCOCC1	-1	4	-10	29*	i	97
CN1CCCC(OC(=O)c2cc(Cl)cc(Cl)c2)C1 (stereo unspecified)	0	9	-1	-9	i	89
N#CC1=C(c2ccccc2)/C(=C/c2ccccc2)OC1=O	-3	9	66*	-54	u	107
COc1ccc(CNS(=O)(=O)c2ccc(Br)s2)cc1	-13	8	16	-6	i	87
CN(Cc1ccccc1)C(=O)[C@@H]1CCCN1C(=O)[C@@H]1CCCN1C(=O)c1cccc(Cl)c1	x	x	6	22*	i	94
Nc1ccn(CC(=O)NCc2ccccn2)c(=O)n1	-4	16	-3	0	i	97
Cc1ccc(-n2c(C)cc(C)c(C#N)c2=O)cc1C	-8	-3	-2	30*	i	105
O=C(Nc1ccc(S(=O)(=O)Nc2nccs2)cc1)c1nn(-c2ccccc2)ccc1=O	-2	1	11	-24	i	98
Cc1cc(C)nc(NCCO)n1	5	21	-3	1	i	100
Cc1cc2ncn(-c3ncnc4sc5c(c34)CCC(C)C5)c2cc1C (stereo unspecified)	-2	-3	-1	-11	i	99
CCn1c(=N)n(CC(O)c2ccco2)c2ccccc21 (stereo unspecified)	0	6	0	2	i	95
NC(=S)NNc1ccc(Cl)c(Cl)c1	-7	-22	68*	2	i	94
CC1CCN(S(=O)(=O)c2ccc3c(c2)C(=NO)c2cc(S(=O)(=O)N4CCC(C)CC4)ccc2-3)CC1	-8	-4	24	-14	u	70*
O=C(CCc1nc2ccccc2c(=O)[nH]1)N1CCN(c2ccc(F)cc2)CC1	-4	26	0	-4	i	98
CC(C)OP(=O)(c1ccc(N(C)C)cc1)C(Nc1ccccc1)c1ccccc1 (stereo unspecified)	-12	42	7	31*	i	94
Cc1ccc(N2CCN(c3ccc(C)cc3)C(CC(=O)O)C2=O)cc1 (stereo unspecified)	3	1	1	4	+	96
CCC(C)(C(=O)NC1CCCC1)N(Cc1ccco1)C(=O)c1ccc2c(c1)OCO2 (stereo unspecified)	1	5	-3	-2	+	100
C[C@H](NC(=O)c1nc[nH]c1C(=O)N1CCN(C(=O)OC(C)(C)C)CC1)c1ccccc1	2	-3	-4	18	i	104
Cc1nc(S/C(=C/c2ccc(-c3cccc(Cl)c3)o2)C(=O)O)n[nH]1	2	-2	26	-68	+	126
Cc1cc(NCCCN(C)C)n2c(nc3ccccc32)c1C#N	3	8	3	-36	i	101
O=C(N/N=C/c1ccoc1)c1cccc(OC(F)(F)C(F)F)c1	-5	32	-3	7	i	98
COCC(C)n1c(-c2ccc3c(c2)NC(=O)CO3)csc1=Nc1ccc(OC(F)F)cc1 (stereo unspecified)	-8	3	-3	2	+!	149
SMILES	ATG4B inh	Arr AP2 block	Exocytosis inh	NRP1-CendR mod	Myeloid diff MLP	ABCB6 inh MLPCN
COC1=CC(=NCl)C=CC1=NCl	x	x	6	54*	i	99
N#C/C(=C\c1ccc(-c2ccc(C(=O)O)cc2)o1)c1nc2ccccc2[nH]1	-20	5	0	135	+	217
CCn1c(SCC(=O)N/N=C/c2ccc(C)o2)nnc1-c1ccc(C(C)(C)C)cc1	-5	17	-5	-5	+	93
O=S(=O)(c1ccc(Br)cc1Cl)N1CCN(CCO)CC1	9	5	8	4	i	105
O=C(NCCn1cccn1)C1CCC(=O)N(CCc2ccc(Cl)cc2)C1 (stereo unspecified)	0	-2	-20	6	i	107
O=c1[nH][nH]c2cc(=O)n(-c3cccc(C(F)(F)F)c3)nc12	11	-2	0	26*	i	98
COc1ccccc1-c1nc(-c2ccc(C)nc2OC)no1	-4	-4	-4	-12	i	95
O=C(/C=C/c1cn(CC(O)CN2CCCCC2)c2ccccc12)c1cccs1 (stereo unspecified)	-6	8	20	-126	+	117
COc1ccc(C(=O)N=C2SC3CS(=O)(=O)CC3N2c2ccccc2)cc1OC (stereo unspecified)	-12	11	3	6	i	96
Cc1ccc(OC(=O)CCC(=O)Nc2ccc(C(N)=O)cc2)cc1	-11	31	-1	9	i	97
COc1ccccc1C(=O)NC(=O)COC(=O)CNC(=O)c1ccccc1F	-3	14	6	1	i	103
N#Cc1cn(CCOc2ccccc2F)c2ccccc12	19	5	6	-1	i	96
CC(C)n1c(NCCO)nc2ccccc21	-6	19	-2	26*	i	108
CCN(CC)c1ccc2cc(-c3nc4ccccc4[nH]3)c(=O)oc2c1	-14	-73	14	132	+	707
COc1cc(S(=O)(=O)NC2CCCCC2)ccc1F	0	-2	2	-11	i	108
COC(=O)C(C(=O)OC)c1ccccc1[N+](=O)[O-]	-4	2	1	31*	i	88
Cc1ccnc(N/C=C(\C#N)c2nc(-c3cccc(Br)c3)cs2)c1	-15	-1	-1	130	+	220
CCCC(=O)Nc1nnc(S(=O)(=O)N2CCCCCC2)s1	-6	3	0	3	i	99
COc1ccc(O)c(CN2CCCC(N3CCN(c4ccc(F)cc4)CC3)C2)c1 (stereo unspecified)	9	-10	29	-2	i	96
Cc1ccc(/C=C/C(=O)NC2CCCCCCC2)o1	-8	22	58*	10	i	96
O=C(O)CC12CC3CC(C1)CC(n1ncc(NCC4CCCO4)c(Cl)c1=O)(C3)C2 (stereo unspecified)	-4	2	-2	25*	i	96
